# From ChEMBL document CHEMBL1938286, “A concise synthesis of viscolin, and its anti-inflammatory effects through the suppression of iNOS, COX-2, ERK phosphorylation and proinflammatory cytokines expressions” (Eur J Med Chem, 2012)
# pIC50: −log10 of the molar value. Calls of active or inactive are those of the source. No cut-off for these calls is given here.
# Assays:
# Mus musculus [1] = assay: Antiinflammatory activity in ICR mouse assessed as decrease in carrageenan-induced serum TNFalpha level at 8 mg/kg, ip measured after 5 hrs; assay type: functional, organism-based; parameters: dose 8 mg/kg
# In short: (§1)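 Male ICR mice (18–25 g, n = 6 per group). Carrageenan was injected intraplantar into the paw, with drug given 30 min beforehand. Serum was collected at the 5th hr. Nitrite was measured colorimetrically by Griess reaction, and TNF-α by commercial ELISA. Data are mean ± SEM.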
# Mus musculus [2] = assay: Antiinflammatory activity in ICR mouse assessed as decrease in carrageenan-induced serum TNFalpha level at 8 mg/kg, ip; assay type: functional, organism-based; parameters: dose 8 mg/kg; in short: as §1
# Mus musculus [3] = assay: Antiinflammatory activity in ICR mouse assessed as decrease in carrageenan-induced serum NO level at 8 mg/kg, ip measured after 5 hrs; assay type: functional, organism-based; parameters: dose 8 mg/kg; in short: as §1
# Mus musculus [4] = assay: Antioxidant activity in carrageenan-stimulated ICR mouse assessed as increase in CAT activity at 8 mg/kg, ip measured after 5 hrs; assay type: functional; settings: route intraperitoneal
# In short: (§2)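 Male ICR mice (n = 6 per group) received the drug 30 min before intraplantar carrageenan, and paw tissue was taken at the 5th hr. Total SOD was measured by inhibition of cytochrome c reduction, CAT by Aebi's method, and cytosolic GPx by Paglia–Valentine. Activities are in U/mg protein, given as mean ± SEM.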
# Mus musculus [5] = assay: Antiinflammatory activity in carrageenan-stimulated ICR mouse assessed as effect on shape of collagen fiber at 8 mg/kg, ip measured after 5 hrs; assay type: functional, organism-based; parameters: dose 8 mg/kg
# In short: (§3)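 Male ICR mice were dosed 30 min before intraplantar carrageenan, and paw biopsies were taken 5 h later. Tissue was fixed in Dietric solution for 1 week at room temperature, dehydrated in graded ethanol and paraffin-embedded. 7-thickness sections were stained with hematoxylin–eosin or Van Gieson and examined by light microscopy.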
# Mus musculus [6] = assay: Antiinflammatory activity in carrageenan-stimulated ICR mouse assessed as vascular localization of inflammatory cells at 8 mg/kg, ip measured after 5 hrs; assay type: functional, organism-based; parameters: dose 8 mg/kg; in short: as §3
# RAW264.7 [7] = assay: Antiinflammatory activity in mouse RAW264.7 cells assessed as inhibition of LPS-induced PGE2 production at 20 uM administered 1 hr before LPS challenge measured after 24 hrs by ELISA
# Mus musculus [8] = assay: Antioxidant activity in carrageenan-stimulated ICR mouse assessed as increase in CAT activity at 2 mg/kg, ip measured after 5 hrs; assay type: functional; settings: route intraperitoneal; in short: as §2
# RAW264.7 [9] = assay: Antiinflammatory activity in LPS-stimulated mouse RAW264.7 cells assessed as inhibition of COX-2 protein expression after 24 hrs by Western blot analysis; assay type: functional, cell-based
# Mus musculus [10] = assay: Antioxidant activity in carrageenan-stimulated ICR mouse assessed as increase in GPx activity at 2 mg/kg, ip measured after 5 hrs; assay type: functional; settings: route intraperitoneal; in short: as §2
# RAW264.7 [11] = assay: Antiinflammatory activity in mouse RAW264.7 cells assessed as inhibition of LPS-induced TNFalpha production at 20 uM administered 1 hr before LPS challenge measured after 24 hrs by ELISA
# RAW264.7 [12] = assay: Antiinflammatory activity in mouse RAW264.7 cells assessed as inhibition of LPS-induced TNFalpha production at 10 uM administered 1 hr before LPS challenge measured after 24 hrs by ELISA
# Mus musculus [13] = assay: Antiinflammatory activity in carrageenan-stimulated ICR mouse assessed as reduction in COX2 immunoreactive cells at 8 mg/kg, ip measured after 5 hrs; assay type: functional, organism-based; parameters: dose 8 mg/kg
# Mus musculus [14] = assay: Antioxidant activity in carrageenan-stimulated ICR mouse assessed as increase in CAT activity at 4 mg/kg, ip measured after 5 hrs; assay type: functional; settings: route intraperitoneal; in short: as §2
# RAW264.7 [15] = assay: Antiinflammatory activity in LPS-stimulated mouse RAW264.7 cells assessed as inhibition of iNOS protein expression after 24 hrs by Western blot analysis; assay type: functional, cell-based
# RAW264.7 [16] = assay: Antiinflammatory activity in mouse RAW264.7 cells assessed as inhibition of LPS-induced TNFalpha production at 5 uM administered 1 hr before LPS challenge measured after 24 hrs by ELISA
# Mus musculus [17] = assay: Antiinflammatory activity in ICR mouse assessed as decrease in carrageenan-induced serum TNFalpha level at 4 mg/kg, ip; assay type: functional, organism-based; parameters: dose 4 mg/kg; in short: as §1
# Mus musculus [18] = assay: Down regulation of iNOS protein expression in carrageenan-stimulated ICR mouse at 8 mg/kg, ip measured after 5 hrs by Western blot analysis; assay type: functional; settings: route intraperitoneal
# In short: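 Male ICR mice (18–25 g, n = 6 per group) received intraplantar carrageenan. Paw tissue was taken 5 h after carrageenan. Lysates were made in RIPA buffer and 30 µg protein run on SDS-PAGE/PVDF immunoblot with ECL detection. Band intensities were quantified relative to the carrageenan-alone group across three independent experiments.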
# Mus musculus [19] = assay: Antiinflammatory activity in carrageenan-stimulated ICR mouse assessed as decrease in intercellular spaces at 8 mg/kg, ip measured after 5 hrs; assay type: functional, organism-based; parameters: dose 8 mg/kg; in short: as §3
# RAW264.7 [20] = assay: Antiinflammatory activity in mouse RAW264.7 cells assessed as inhibition of LPS-induced NO production administered 1 hr before LPS challenge measured after 24 hrs by Griess method; assay type: functional, cell-based
# [21] = Antioxidant activity in human neutrophils assessed as inhibition of fMLP/CB-induced superoxide anion generation; assay type: functional, cell-based; settings: Neutrophil
# Mus musculus [22] = assay: Antiinflammatory activity in carrageenan-stimulated ICR mouse assessed as effect on connective tissue damage at 8 mg/kg, ip measured after 5 hrs; assay type: functional, organism-based; parameters: dose 8 mg/kg; in short: as §3
# [23] = target: MAP kinase p38 (Mus musculus) (UniProt P47811+O08911+Q9WUI1+Q9Z1B7); assay: Inhibition of p38 phosphorylation in LPS-stimulated mouse RAW264.7 cells at 5 to 20 uM after 30 mins by Western blot analysis; assay type: cell-based
# In short: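 RAW 264.7 cells were pretreated with test agent, then stimulated with LPS for 30 min. Phospho-ERK, phospho-JNK and phospho-p38 were assessed by Western blot: RIPA lysates, 30 µg protein, SDS-PAGE, PVDF, primary antibody overnight at 4 °C, HRP secondary and ECL detection.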
# Mus musculus [24] = assay: Antioxidant activity in carrageenan-stimulated ICR mouse assessed as increase in SOD activity at 4 mg/kg, ip measured after 5 hrs; assay type: functional; settings: route intraperitoneal; in short: as §2
# Mus musculus [25] = assay: Antioxidant activity in carrageenan-stimulated ICR mouse assessed as increase in GPx activity at 4 mg/kg, ip measured after 5 hrs; assay type: functional; settings: route intraperitoneal; in short: as §2
structure (smiles),measurement,setting,value
COc1cc(CCCc2c(OC)cc(O)c(OC)c2OC)ccc1O [VISCOLIN],Activity,Mus musculus [1],Active
same,Activity,Mus musculus [2],Active
same,Activity,Mus musculus [3],Active
same,Activity,Mus musculus [4],4.98 U/mg
same,Activity,Mus musculus [5],Active
same,Activity,Mus musculus [6],Active
same,Activity,RAW264.7 [7],Active
same,Activity,Mus musculus [8],3.92 U/mg
same,Activity,RAW264.7 [9],Dose-dependent effect
same,Activity,Mus musculus [10],8.64 U/mg
same,Activity,RAW264.7 [11],Active
same,Activity,RAW264.7 [12],Active
same,Activity,Mus musculus [13],Active
same,Activity,Mus musculus [14],4.28 U/mg
same,Activity,RAW264.7 [15],Dose-dependent effect
same,Activity,RAW264.7 [16],Active
same,Activity,Mus musculus [17],Active
same,Activity,Mus musculus [18],63.6%
same,Activity,Mus musculus [19],Active
same,Activity,RAW264.7 [20],Dose-dependent effect
same,pIC50,RAW264.7 [20],4.75
same,IC50,[21],0.58 µg/mL
same,Activity,Mus musculus [22],Active
same,inhibition,[23],inactive
same,Activity,Mus musculus [24],3.46 U/mg
same,Activity,Mus musculus [25],10.97 U/mg
